A short description of data set [1]: Induction of 16.7 mM glucose-stimulated insulin secretion in NMRI mouse pancreatic islets at 10^-6 M after 60 mins by radioimmunoassay relative to 16.7 mM glucose control. In kind it is functional, Pancreatic islet. The essentials: (§1)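 Female NMRI mouse islets, cultured overnight, were preincubated 30 min in KRB with 3.3 mM glucose and 0.1% BSA. Single islets were then incubated 60 min at 37 °C in HEPES-KRB (pH 7.4) with 16.7 mM glucose plus compound at 10−10, 10−8 or 10−6 M, diluted from 10−4 M aqueous stock. Medium insulin was measured by RIA and expressed as fold of the 16.7 mM glucose control; 24 replicates.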

The nature of data set [2]: Induction of 16.7 mM glucose-stimulated insulin secretion in NMRI mouse pancreatic islets at 10^-8 M after 60 mins by radioimmunoassay relative to 16.7 mM glucose control. Type of data set: functional, Pancreatic islet. The essentials:
as §1

Data set [3] in a line: Induction of 16.7 mM glucose-stimulated insulin secretion in NMRI mouse pancreatic islets at 10^-10 M after 60 mins by radioimmunoassay relative to 16.7 mM glucose control. In kind it is functional, Pancreatic islet. The essentials:
as §1

Data set [4] can be described thus: Induction of 3.3 mM glucose-stimulated insulin secretion in NMRI mouse pancreatic islets at 10^-6 M after 60 mins by radioimmunoassay. In kind it is cell-based. Conditions: pancreatic islet, 1 h, 1 µM. In outline: (§2)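 Islets from adult female NMRI mice (22–25 g), collagenase-isolated and cultured overnight in RPMI 1640 (11.1 mM glucose, 10% FCS) at 37 °C. After 30 min preincubation in KRB with 3.3 mM glucose and 0.1% BSA, single islets were incubated 60 min at 37 °C in HEPES-KRB (pH 7.4) at 3.3, 6.6, 11.1 or 16.7 mM glucose ± compound at 10−6 M. Insulin in the medium was measured by RIA, reported in ng/mL; n = 16 per treatment.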

Data set [5] in a line: Induction of 6.6 mM glucose-stimulated insulin secretion in NMRI mouse pancreatic islets at 10^-6 M after 60 mins by radioimmunoassay. In kind it is cell-based. Conditions: pancreatic islet, 1 h, 1 µM. In outline:
as §2

Data set [6] relates to Pancreatic islet. The experiment in a line: Induction of 16.7 mM glucose-stimulated insulin secretion in NMRI mouse pancreatic islets at 10^-6 M after 60 mins by radioimmunoassay. Type of data set: functional, cell-based. The essentials:
as §2

Data set [7] in a line: Induction of 16.7 mM glucose-stimulated insulin secretion in NMRI mouse pancreatic islets at 10^-8 M pretreated for 72 hrs in presence of 11.1 mM glucose followed by 16.7 mM glucose stimulation after 60 mins by radioimmunoassay relative to 16.7 mM glucose control. Type of data set: functional, Pancreatic islet. In outline:
(§3)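 Islets from female NMRI mice were cultured 72 h in RPMI with 11.1 mM glucose and 10% FCS, ± compound at 10−8 M final. They were rinsed and preincubated 30 min in KRB with 3.3 mM glucose and 0.1% BSA. Single islets were then stimulated 60 min at 37 °C with 3.3 or 16.7 mM glucose. Insulin was measured by RIA as fold of the 16.7 mM glucose control; 24 replicates.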

Data set [8] in a line: Induction of 3.3 mM glucose-stimulated insulin secretion in NMRI mouse pancreatic islets at 10^-8 M pretreated for 72 hrs in presence of 11.1 mM glucose followed by 3.3 mM glucose stimulation after 60 mins by radioimmunoassay. In kind it is cell-based. Conditions: pancreatic islet, 1 h, 0.01 µM. The essentials:
as §3

For data set [9], the system named is Pancreatic islet. The experiment in a line: Upregulation of INS1 mRNA expression in NMRI mouse pancreatic islets at 10^-8 M after 72 hrs by Taqman-based qRT-PCR analysis. In kind it is functional, cell-based. In outline: (§4)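 Female NMRI mouse islets were exposed 72 h to compound at 10−8 M in RPMI with 11.1 mM glucose. Islets from 2–3 mice (180–200) were pooled for Trizol RNA extraction. Reverse transcription and 14-cycle preamplification preceded TaqMan real-time PCR. Data were normalized to the geometric mean of 18S and Hprt1 by the (1+efficiency)−ΔCT method and expressed as fold versus untreated control. Samples were run in triplicate, each measured in triplicate.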

Data set [10] concerns Pancreatic islet. Put plainly: Upregulation of INS2 mRNA expression in NMRI mouse pancreatic islets at 10^-8 M after 72 hrs by Taqman-based qRT-PCR analysis. Type of data set: functional, cell-based. The essentials: as §4
(Quantitative PCR measures a nucleic acid by following its amplification.)

Data set [11] concerns Pancreatic islet. Put plainly: Upregulation of PDX1 mRNA expression in NMRI mouse pancreatic islets at 10^-8 M after 72 hrs by Taqman-based qRT-PCR analysis. Type of data set: functional, cell-based. The essentials: as §4
Data set [12] concerns Pancreatic islet. Put plainly: Upregulation of INSR mRNA expression in NMRI mouse pancreatic islets at 10^-8 M after 72 hrs by Taqman-based qRT-PCR analysis. In kind it is functional, cell-based. In outline: as §4
Data set [13] has as its system Pancreatic islet. Put plainly: Upregulation of IRS1 mRNA expression in NMRI mouse pancreatic islets at 10^-8 M after 72 hrs by Taqman-based qRT-PCR analysis. In kind it is functional, cell-based. The essentials: as §4
In data set [14] the test system is Pancreatic islet. The experiment in a line: Upregulation of GLUT2 mRNA expression in NMRI mouse pancreatic islets at 10^-8 M after 72 hrs by Taqman-based qRT-PCR analysis. Type of data set: functional, cell-based. In outline: as §4
Data set [15] relates to Pancreatic islet. The experiment in a line: Upregulation of […] mRNA expression in NMRI mouse pancreatic islets at 10^-8 M after 72 hrs by Taqman-based qRT-PCR analysis. In kind it is functional, cell-based. The essentials:
as §4

Data set [16] has as its system Pancreatic islet. Put plainly: Upregulation of GCGR mRNA expression in NMRI mouse pancreatic islets at 10^-8 M after 72 hrs by Taqman-based qRT-PCR analysis. In kind it is functional, cell-based. In outline: as §4
Data set [17] concerns Pancreatic islet. The experiment in a line: (§5) Induction of 11.1 mM glucose-stimulated insulin secretion in NMRI mouse pancreatic islets at 10^-6 M after 60 mins by radioimmunoassay relative to control. In kind it is functional. The essentials: as §2
A short description of data set [18]: as §5. In kind it is functional, Pancreatic islet. In outline:
as §2

This note sets out measurements from ChEMBL document CHEMBL4138207, “Phenolic Substances from Ocimum Species Enhance Glucose-Stimulated Insulin Secretion and Modulate the Expression of Key Insulin Regulatory Genes in Mice Pancreatic Islets” (J Nat Prod, 2017).

Calls of active or inactive are those of the source. No cut-off for these calls is given here.

Consider `O=C(/C=C/c1ccc(O)c(O)c1)O[C@@H](C(=O)O)[C@@H](OC(=O)/C=C/c1ccc(O)c(O)c1)C(=O)O` [CICHORIC ACID], for which the “fold change (FC)” value in [1] was 4.1; in data set [2], 1.9; in [3], 1.8; in [7], 3.5. Besides, the Activity result in data set [4], in [5] and in [8] was “Non-Toxic” in each case. Also, the result in the data set with Pancreatic islet [6], with Pancreatic islet [9], with Pancreatic islet [10], in the data set on Pancreatic islet [11], with Pancreatic islet [12] and in the data set with Pancreatic islet [13] was Active. The result with Pancreatic islet [14], in the data set with Pancreatic islet [15] and in the data set on Pancreatic islet [16] was inactive.
As for `O=C(O)/C=C/c1ccc(O)c(O)c1` [CAFFEIC ACID], the “fold change (FC)” value is 2 in data set [1], 1.7 in [2] and 1.5 in [7]. For the same molecule, the Activity entry in data set [4], in [5] and in data set [8] was “Non-Toxic” each time. Also, the result in the data set on Pancreatic islet [17], in the data set with Pancreatic islet [9], with Pancreatic islet [10], with Pancreatic islet [12], with Pancreatic islet [13] and in the data set on Pancreatic islet [16] was inactive. Besides, the result with Pancreatic islet [6], in the data set with Pancreatic islet [11], in the data set on Pancreatic islet [14] and in the data set with Pancreatic islet [15] was Active.
In the case of `O=C(/C=C/c1ccc(O)c(O)c1)O[C@@H](C(=O)O)[C@@H](O)C(=O)O` [CAFTARIC ACID], the “fold change (FC)” value was found to be 5.5 in data set [1], 5.1 in data set [2], 2.8 in [3] and 3.2 in data set [7]. The Activity result in data set [4], in data set [5] and in [8] was “Non-Toxic” in each case. For the same molecule, the outcome in the data set with Pancreatic islet [6], in the data set on Pancreatic islet [9], in the data set on Pancreatic islet [10] and with Pancreatic islet [12] was Active. Also, the result with Pancreatic islet [11], with Pancreatic islet [13], with Pancreatic islet [14], in the data set with Pancreatic islet [15] and in the data set on Pancreatic islet [16] was inactive.
As to `O=c1cc(-c2ccc(O)cc2)oc2c([C@@H]3O[C@H](CO)[C@@H](O)[C@H](O)[C@H]3O)c(O)c([C@@H]3O[C@H](CO)[C@@H](O)[C@H](O)[C@H]3O)c(O)c12`, the “fold change (FC)” value in [1] came out at 2.3; in data set [2], 2.3; in data set [3], 2.5; in [7], 2.2. Moreover, the Activity result in data set [4], in data set [5] and in data set [8] was “Non-Toxic” in each case. The outcome in the data set with Pancreatic islet [6] and in the data set on Pancreatic islet [12] was Active. Moreover, the outcome in the data set on Pancreatic islet [9], in the data set with Pancreatic islet [10], in the data set on Pancreatic islet [11], in the data set on Pancreatic islet [13], with Pancreatic islet [14] and in the data set on Pancreatic islet [15] was inactive. Besides, the outcome in the data set with Pancreatic islet [16] was inactive.
On to `O=C(/C=C/c1ccc(O)c(O)c1)O[C@H](Cc1ccc(O)c(O)c1)C(=O)O` [ROSMARINIC ACID], for which the “fold change (FC)” value in data set [1] stood at 4.9; in data set [2] it was 2.8; in data set [3], 3.3; in data set [7] it was 3.4. Besides, the Activity entry in data set [4] is reported as “Non-Toxic”; in [5], “Non-Toxic”; in data set [18], 68%; in data set [8], “Non-Toxic”. For the same molecule, the result with Pancreatic islet [6], in the data set on Pancreatic islet [9], in the data set with Pancreatic islet [10], with Pancreatic islet [11], with Pancreatic islet [12] and in the data set with Pancreatic islet [13] was Active. Moreover, the outcome in the data set with Pancreatic islet [14] was Active. The result with Pancreatic islet [15] and in the data set on Pancreatic islet [16] was inactive.
